Source: PubChem BioAssay
PP1 counter: PP1-alpha (human) inhibition in PP5 counter-screen | purified PP1alpha, OMFP fluorescence | 0.9% of 320,000 active | P62136 | inhibition, % at 6.7 µM;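 active = inhibition above the mean inhibition of all tested compounds plus 3 SD, computed separately for each screening campaign, cut at about 15% in these data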
Target sequence (P62136 whole entry, looked up): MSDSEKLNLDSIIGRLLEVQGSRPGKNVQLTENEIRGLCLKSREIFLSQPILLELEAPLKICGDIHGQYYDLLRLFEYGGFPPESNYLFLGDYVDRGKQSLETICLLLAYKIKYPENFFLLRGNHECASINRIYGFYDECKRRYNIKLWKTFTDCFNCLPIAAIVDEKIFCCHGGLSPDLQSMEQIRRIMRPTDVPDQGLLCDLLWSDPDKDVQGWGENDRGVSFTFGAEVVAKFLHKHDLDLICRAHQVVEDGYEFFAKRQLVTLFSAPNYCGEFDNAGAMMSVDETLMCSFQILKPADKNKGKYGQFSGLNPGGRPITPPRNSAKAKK
proCasp3 act: activators of human procaspase-3; 0.11% of 330,000 active; activation, % at 8.5 µM; AID 463141; recombinant procaspase-3 D3A, Ac-DEVD-pNA absorbance 405 nm;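 active = activation above the mean of all tested compounds plus 3 SD, cut at about 21% in these data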;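 also: 0% = DMSO alone and 100% = DMSO wells spiked with extra 5 µM PC-3 D3A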
Target sequence (P42574 whole entry D9A/D28A/D175A): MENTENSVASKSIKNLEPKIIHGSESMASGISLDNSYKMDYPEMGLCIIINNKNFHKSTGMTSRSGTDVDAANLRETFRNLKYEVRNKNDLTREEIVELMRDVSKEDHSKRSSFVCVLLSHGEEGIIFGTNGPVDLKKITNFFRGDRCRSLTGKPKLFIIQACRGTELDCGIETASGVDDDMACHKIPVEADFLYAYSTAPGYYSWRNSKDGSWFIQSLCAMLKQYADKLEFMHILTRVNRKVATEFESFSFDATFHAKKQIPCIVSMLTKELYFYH
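System: Procaspase-3 D3A mutant. Medium: Zinc-free 300 mM NaCl, 50 mM HEPES, 0.01% Triton X-100. Schedule: 1 h preincubation plus 2 h reaction at 25 °C. Measured by: 405 nm absorbance of p-nitroaniline, reads at 0 and 120 min. Read-out: percent activation relative to control range.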
procasp7 counter: activates human procaspase-7, counter-screen for procaspase-3 activators. P55210. recombinant procaspase-7, Ac-DEVD-pNA absorbance 405 nm; D23A/D198A/D206A triple mutant, cannot self-cleave; scale: DMSO 0, 5 µM enzyme 100. activation, % at 8.5 µM. 0.093% of 330,000 active. AID 463210;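 active = percent activation above the screen-wide mean plus 3 SD, cut at about 25% in these data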
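Assay system: Uncleavable procaspase-7 mutant enzyme | Input: 2 µM procaspase-7 mutant as dispensed | Timing: 1 h compound preincubation, 2 h substrate cleavage, 25 °C | Repeats: One well per compound | Control set: DMSO wells as 0%, DMSO with 5 µM added PC-7 as 100% | Technique: Epi-absorbance of released pNA at 405 nm, two timepoints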
PP5 inh: inhibitors of human protein phosphatase 5 (PP5). inhibition, % at 6.7 µM. purified PP5c, OMFP substrate fluorescence. P53041. 0.18% of 320,000 active;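 active = inhibition above the campaign's mean inhibition across all tested compounds plus 3 SD, cut at about 9.5% in these data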;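 also: 0% = DMSO only and 100% = 100 µM cantharidin control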
PP5 inh confirm: confirmation of human PP5 phosphatase inhibitors. shares compounds with PP5 inh. Purified PP5, fluorogenic phosphatase substrate, fluorescence. inhibition, % at 6.7 µM. 22% of 460 active. AID 2331; in the data active = inhibition above about 9.5%
PP1 inh counter: counter-screen for PP5 inhibitors: human PP1 phosphatase inhibition | shares compounds with PP5 inh | PP1 enzyme, fluorescent phosphatase substrate | inhibition, % at 6.7 µM | 4% of 460 active | AID 2355; in the data active = inhibition above about 16%
The depositor's hits bear a star; · = no result given; ! = a repeat was not active. Sampled rows, rich in hits. Any-hit rate of the full collection: about 1.2%.

SMILES	PP1 counter	proCasp3 act	procasp7 counter	PP5 inh	PP5 inh confirm	PP1 inh counter
O/N=C/c1ccc2cccc(O)c2n1	-2	3	4	-1	·	·
Cc1ccc(OC(F)F)c(NC(=O)Nc2cccc(C(F)(F)F)c2)c1	0	2	-5	13*	5	3
Cc1ccnc(NC(=O)COC(=O)c2ccc(F)cc2F)n1	-5	-3	-6	15*	-5	-5
COc1ccc(CCN(C)C(=O)c2ccc(S(=O)(=O)Nc3ccccc3F)cc2)cc1OC	-1	2	11	6	·	·
COc1cccc(-c2nnc(NC(=O)c3cccc(F)c3)o2)c1	14	6	3	4	·	·
CC(C)COC(=O)N1CC(O)CC1C(=O)O (stereo unspecified)	-10	-3	-4	11*	-1	-2
Nc1[nH]n2c(=O)c3c(nc2c1N=Nc1ccc(Cl)cc1)CCCC3	5	0	1	-4	·	·
Cc1ccc(S(=O)(=O)N2[C@@H](c3ccccc3F)C(C(=O)O)=CC[C@H]2c2ccc3c(c2)OCO3)cc1	0	-4	2	6	·	·
COc1ccccc1NC(=O)Cn1nc(-c2ccncc2)nc1SCC(=O)NC1CCCC1	-2	1	6	11*	-7	-7
COC(=O)CCC(=O)OC1(C)C(=O)C2=CN(CC(C)C)C(c3ccc(OC)cc3)=CC2=C(Br)C1=O (stereo unspecified)	7	0	-31	15*	31*	12
O=C(ON=C1CCN(c2ccc([N+](=O)[O-])cc2)CC1)c1ccccc1	2	0	-3	9.7*	-3	-1
NC(=O)c1ccc(C(F)(F)F)n(Cc2c(Cl)cccc2Cl)c1=O	-2	-6	0	12*	6	8
O=C1N/C(=N\S(=O)(=O)Cc2ccccc2)S/C1=C/c1cccc([N+](=O)[O-])c1	5	-6	-6	11*	-2	6
CC1(C)Cc2cccc(OCC(=O)Nc3cccnc3)c2O1	-5	9	1	0	·	·
CCCCC(CC)C(=O)Nc1cc(C(=O)NCc2ccc(C)cc2)ccc1N1CCC2(CC1)CC(c1cccc(Br)c1)=NO2 (stereo unspecified)	2	9	-1	3	·	·
Clc1cccc(OCCCCCN2CCOCC2)c1	-1	-3	2	10*	-5	-5
O=C1CC(Sc2ncccn2)C(=O)N1c1ccccc1 (stereo unspecified)	3	-32	-16	-1	·	·
CCC(=O)Nc1cccc(-n2nnnc2SCC(=O)c2ccc(C)c(C)c2)c1	0	7	10	13*	2	1
CN(CC(O)CN1CCOCC1)S(=O)(=O)O (stereo unspecified)	1	-2	-14	14*!	-7	-5
Cc1[nH]c2ccccc2c1C(C#N)(C#N)C1C(=O)c2ccccc2C1=O	7	-7	-8	21*	8	1
COc1ccc(/C=C/C(=O)N2CCN(S(=O)(=O)c3ccccc3Br)CC2)cc1OC	·	1	1	·	·	·
O=C(/C=C/c1ccco1)NC(=S)Nc1ccccc1N1CCOCC1	-1	-3	2	9.7*	0	1
CC(C)C[C@H](NC(=O)c1[nH]cnc1C(=O)Nc1ccccc1)C(=O)OC(C)(C)C	7	-8	6	9.8*	7	6
Nc1ccc(O)cc1	13	-17	-22	11*	5	-2
CC1(C)CC(=O)C=C(OC(=O)c2ccc(Cl)cc2)C1	-2	0	-17	0	·	·
SMILES	PP1 counter	proCasp3 act	procasp7 counter	PP5 inh	PP5 inh confirm	PP1 inh counter
CN(CC(=O)Nc1ccc(F)cc1)C(=O)c1cc(-c2ccco2)nc2ccccc12	4	-8	-16	0	·	·
Cc1ccccc1[C@]1(C)ON(c2ccccc2C(F)(F)F)C1=O	-1	9	-6	3	·	·
COc1ccc(C(=O)Nc2ccc(S(=O)(=O)NC(C)=O)cc2)cc1	-1	6	3	12*	-7	-5
O=c1/c(=C\c2ccc(F)cc2)sc2n1CCCN=2	-1	-4	-4	2	·	·
CC(C)C[C@H](NC(=O)c1[nH]cnc1C(=O)N[C@@H](C)C(=O)OC(C)(C)C)C(=O)OC(C)(C)C	10	2	-9	11*	7	8
Cc1cc(C)c(NC(=O)Cn2nnc(C(=O)NCc3ccc4c(c3)OCO4)c2N)c(C)c1	11	-2	3	1	·	·
Nc1ccccc1C(=O)N1CCc2ccccc21	3	-6	2	10*	-3	-4
O=C(COCC(=O)Nc1cccc(C(F)(F)F)c1)Nc1cccc(C(F)(F)F)c1	8	0	-3	10*	10*	10
CCc1cccc(C)c1NC(=O)C1C2CCC(O2)C1C(=O)O (stereo unspecified)	8	-5	-4	12*	7	6
Cc1ccccc1/C=N/Nc1nc2ccccc2[nH]1	4	-9	-2	1	·	·
O=C1CCCC2=C1C1(O)C(=O)c3ccccc3C1(O)O2 (stereo unspecified)	10	-15	-29	17*	45*	3
CC(C)OC(=O)CC(=O)CSc1nc2c(cc1C#N)CCCC2	-2	4	10	4	·	·
Cc1ccc(-c2cc(C(=O)NCc3ccc4c(c3)OCO4)[nH]n2)c(O)c1C	4	-5	7	3	·	·
CCC(C)C(NC(=O)c1ccccc1)C(=O)Nc1ccc(S(=O)(=O)Nc2cc(C)nc(C)n2)cc1 (stereo unspecified)	-6	2	9	3	·	·
COC(=O)C[C@H]1c2cc(C(F)(F)F)ccc2S(=O)(=O)N1C1CCCC1	1	12	6	4	·	·
COc1ccc(/C(O)=C2/C(=O)C(=O)N(c3ccccn3)C2c2ccc(OC)c(OC)c2)cc1 (stereo unspecified)	0	-7	-3	1	·	·
COc1ccc(-c2cc(-c3c(O)c(OC)c4occc4c3OC)[nH]n2)cc1OC	3	0	2	6	·	·
O=C1CC(N2CCN(c3ccc(Cl)cc3)CC2)C(=O)N1c1ccccc1 (stereo unspecified)	0	-9	2	10*	-2	-3
COC(=O)c1[nH]c(C)c(/C(O)=C2\C(=O)C(=O)N(CCN(C)C)C2c2ccccc2OC)c1C (stereo unspecified)	-1	2	-1	0	·	·
CCN(CC)C(=O)[C@H]1CC(CC(=O)NCCC2=CCCCC2)C(=O)N2CCc3c([nH]c4ccc(OC)cc34)[C@]12C (stereo partly specified)	·	-1	-4	·	·	·
COc1ccc(N(C(=O)c2snc(C(N)=O)c2N)C(C(=O)NCc2ccc(F)cc2)c2ccc(O)cc2)cc1 (stereo unspecified)	10	5	12	4	·	·
CCOC(=O)N1CCN(C(=O)c2cccn3c(=O)c4cc(Br)ccc4nc23)CC1	-5	1	8	0	·	·
O=C1CC(=C(c2ccccc2)c2ccccc2)C(=O)N1CCN1CCN(c2cccc(Cl)c2)CC1	4	0	13	3	·	·
